The values below come from ChEMBL document CHEMBL4364329, “Prodrug Activation by a Viral Protease: Evaluating Combretastatin Peptide Hybrids To Selectively Target Infected Cells” (ACS Med Chem Lett, 2019).

The nature of data set [1]: Ratio of compound CC50 to CA4 CC50 for human HuH7 cells measured after 72 hrs by cell titer blue assay. In kind it is ADME, cell-based, Huh-7.
Data set [2] has as its system dengue virus type 2. Nature of the data set: Antiviral activity against wild type Dengue virus serotype 2 infected in human HuH7 cells assessed as reduction in viral titer at 25 uM measured after 24 hrs by Cell-Titer Glo luminescent assay relative to control. Format: functional. The conditions noted are these: Huh-7, 24 h. The procedure, abridged:
(§1)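 Cells treated 24 h before titer readout; virus-containing supernatant split into duplicates, plaques counted and averaged, reduction calculated versus untreated blank; single-point experiment.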

In data set [3] the target is T1, Genome polyprotein (dengue virus type 2, UniProt P29990). The data set is described as follows: Prodrug activation assessed as Dengue virus serotype 2 NS2B-NS3 protease expressed in Escherichia coli BL21 lambda (DE3) cells-mediated compound hydrolysis in TRIS buffer at pH 9 at 500 uM incubated for 2 hrs by HPLC-UV analysis. The conditions noted are these: dengue virus type 2, pH 9, 2 h. The procedure, abridged: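 DENV protease at 1 μM with substrate at 500 μM in pH 9 buffer, incubated 2 h at 37 °C; fraction hydrolysed determined, triplicate wells.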

Data set [4] concerns HeLa. Nature of the data set: Ratio of compound CC50 to CA4 CC50 for human HeLa cells measured after 72 hrs by cell titer blue assay. Format: ADME, cell-based. (Resazurin is reduced to fluorescent resorufin, in cell work by metabolically active cells.)
Data set [5] is described as follows: Cytotoxicity against human HuH7 cells assessed as reduction in cell viability measured after 72 hrs by cell titer blue assay. In kind it is cell-based, Huh-7.
A short description of data set [6]: Cytotoxicity against human HeLa cells assessed as reduction in cell viability measured after 72 hrs by cell titer blue assay. Format: cell-based.
Data set [7] has as its system Zika virus. The data set is described as follows: Antiviral activity against Zika virus infected in human HuH7 cells assessed as reduction in viral titer at 5 uM measured after 24 hrs by Cell-Titer Glo luminescent assay relative to control. In kind it is functional. The conditions noted are these: Huh-7, 24 h. The procedure, abridged:
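Readout began after 24 h. This was a single-point experiment. Virus-containing supernatant was aliquoted in duplicate, plaques were counted and averaged, and reduction was calculated against an untreated blank.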

A short description of data set [8]: Cytotoxicity against human HuH7 cells assessed as reduction in cell viability measured after 24 hrs by cell titer blue assay. Format: cell-based, Huh-7.
In data set [9] the target is T1, Genome polyprotein. Nature of the data set: Inhibition of Dengue virus serotype 2 NS2B-NS3 protease expressed in Escherichia coli BL21 lambda (DE3) cells preincubated with enzyme for 15 mins followed by 2-Abz-Nle-Lys-Arg-Arg-Ser-(3-NO2)-Tyr-NH2 FRET substrate addition measured for 15 mins by fluorescence analysis.
The test system of data set [10] is Zika virus. Nature of the data set: Antiviral activity against Zika virus infected in human HuH7 cells assessed as reduction in viral titer at 50 uM measured after 24 hrs by Cell-Titer Glo luminescent assay relative to control. In kind it is functional. The settings on record: Huh-7, 24 h. The method, boiled down:
as §1

The target in data set [11] is Trypsin (Homo sapiens, UniProt P07477+P07478+P35030). Nature of the data set: Prodrug activation assessed as trypsin (unknown origin)-mediated compound hydrolysis in TRIS buffer at pH 9 at 100 uM incubated for 2 hrs. In kind it is protein assay. The settings on record: pH 9, 2 h.
Data set [12] concerns the target T1, Genome polyprotein. Nature of the data set: Inhibition of Dengue virus NS2B-NS3 protease using FRET Abz-Nle-Lys-Arg-Arg-Ser-3-(NO2)Tyr as substrate.
Data set [13] deals with dengue virus type 2. Nature of the data set: Antiviral activity against wild type Dengue virus serotype 2 infected in human HuH7 cells assessed as reduction in viral titer measured after 24 hrs by Cell-Titer Glo luminescent assay. Format: functional, organism-based. The settings on record: Huh-7, 24 h.
The test system of data set [14] is Huh-7. The data set is described as follows: Cytotoxicity against human HuH7 cells assessed as induction of mitosis after 24 hrs. In kind it is cell-based. The settings on record: huh-7, 24 h.
Data set [15] deals with HeLa. The data set is described as follows: Cytotoxicity against human HeLa cells assessed as cell doubling time by cell titer blue assay. Format: cell-based.
Data set [16] deals with Huh-7. Nature of the data set: Cytotoxicity against human HuH7 cells assessed as cell doubling time by cell titer blue assay. Format: cell-based.

The structures appear in SMILES notation. Non-standard residues stand in square brackets, D forms with d. Residues, ends and D or L forms follow the SMILES beside them. ξ: configuration not given here. *: point of attachment. X1 = COc1ccc(/C=C\c2cc(OC)c(OC)c(OC)c2)cc1N*; 2Abz = Nc1ccccc1C(=O)O; ξNle = CCCCC(N)C(=O)O; Bz = O=C(c1ccccc1)*

Take `COc1ccc(/C=C\c2cc(OC)c(OC)c(OC)c2)cc1N`: the selectivity ratio at 72 h in data set [1] was in the range of 20 to 2000. In addition, the inhibition – broadly, how much of the control response was suppressed – at 25 µM in [2] amounted to 66%. Further, the Drug metabolism result in [3] was “Metabolite_Notdetected”. The Ratio in data set [4] fell in the range of 20 to 2000. In addition, the half-maximal cytotoxic concentration (CC50) (commonly the concentration giving 50% cytotoxicity) at 72 h in data set [5] came to 3.93 nM; in data set [6] it was 1.47 nM. For the same molecule, in data set [7], the inhibition at 5 µM was determined as 84%. Also, the 50% cytotoxic concentration (CC50) at 24 h in data set [8] is > 100000 nM.
As for `COc1ccc(/C=C\c2cc(OC)c(OC)c(OC)c2)cc1NC(=O)[C@H](CO)NC(=O)[C@H](CCCNC(=N)N)NC(=O)[C@H](CCCCN)NC(=O)c1ccccc1`, the selectivity ratio at 72 h in [1] was in the range of 20 to 2000. In addition, in data set [2], the inhibition at 25 µM is 61%. Moreover, the Drug metabolism in data set [3] turned out to be 6.3%. Moreover, the Ratio in [4] was 20 to 2000. Also, the results for the half-maximal cytotoxic concentration (CC50) at 72 h in data set [5] and in data set [6] were 134 nM and 61.8 nM, respectively. For the same molecule, the half-maximal cytotoxic concentration (CC50) at 24 h in [8] is 77900 nM.
On to `COc1ccc(/C=C\c2cc(OC)c(OC)c(OC)c2)cc1NC(=O)CNC(=O)[C@H](CCCNC(=N)N)NC(=O)[C@H](CCCNC(=N)N)NC(=O)c1ccccc1`, for which the selectivity ratio at 72 h in data set [1] was 20 to 2000. The inhibition at 25 µM in [2] worked out at 84%. In data set [3], the Drug metabolism was 39%. Also, the Ratio in data set [4] fell in the range of 20 to 2000. For the same molecule, the 50% cytotoxic concentration (CC50) at 72 h is 26.6 nM in data set [5] and 7.2 nM in data set [6]. In data set [8], the half-maximal cytotoxic concentration (CC50) at 24 h came out at 88600 nM.
Turning to `COc1ccc(/C=C\c2cc(OC)c(OC)c(OC)c2)cc1NC(=O)CNC(=O)[C@H](CCCNC(=N)N)NC(=O)[C@H](CCCCN)NC(=O)c1ccccc1`, in data set [1], the selectivity ratio at 72 h fell in the range of 20 to 2000. Moreover, the inhibition at 25 µM in [2] was determined as 53%. Further, the Drug metabolism in [3] came out at 32%. In addition, in data set [4], the Ratio lay within 20 to 2000. Besides, the 50% cytotoxic concentration (CC50) at 72 h in data set [5] is 172 nM; in data set [6] it was 78.2 nM. In addition, in [8], the CC50 at 24 h was > 100000 nM.
For `COc1ccc(/C=C\c2cc(OC)c(OC)c(OC)c2)cc1NC(=O)CN`, the selectivity ratio at 72 h in [1] was 20 to 2000. In data set [2], the inhibition at 25 µM stood at 69%. Further, in data set [3], the Drug metabolism result is listed as “Metabolite_Notdetected”. In data set [4], the Ratio lay in the range of 20 to 2000. For the same molecule, the 50% cytotoxic concentration (CC50) at 72 h in [5] amounted to 26.9 nM; in [6], 37.7 nM. In [8], the CC50 at 24 h stood at 173000 nM.
Turning to `COc1ccc(/C=C\c2cc(OC)c(OC)c(OC)c2)cc1NC(=O)[C@H](CO)NC(=O)[C@H](CCCNC(=N)N)NC(=O)[C@H](CCCNC(=N)N)NC(=O)c1ccccc1`, in data set [9], inhibition was half-maximal at 25000 nM (IC50). In data set [1], the selectivity ratio at 72 h was 20 to 2000. In data set [2], the inhibition at 25 µM came out at 51%. The Drug metabolism in data set [3] is 3.4%; in data set [11], “Metabolite_Detected”. In addition, the Ratio in data set [4] fell in the range of 20 to 2000. Moreover, the inhibition at 50 µM in data set [10] was 92%. In addition, the CC50 at 72 h in data set [5] was 23.1 nM; in data set [6] it was 29.2 nM. Further, the CC50 at 24 h in data set [8] was > 100000 nM.
On to `COc1ccc(/C=C\c2cc(OC)c(OC)c(OC)c2)cc1NC(=O)CCNC(=O)[C@H](CCCNC(=N)N)NC(=O)[C@H](CCCNC(=N)N)NC(=O)c1ccccc1`, for which the selectivity ratio at 72 h in data set [1] is 20 to 2000. The inhibition at 25 µM in [2] came out at 57%. Moreover, the Drug metabolism in data set [3] came out at 6.7%. In data set [4], the Ratio lay in the range of 20 to 2000. The 50% cytotoxic concentration (CC50) at 72 h was found to be 156 nM in data set [5] and 952 nM in data set [6]. The CC50 at 24 h in data set [8] came out at 190000 nM.
In the case of `COc1ccc(/C=C\c2cc(OC)c(OC)c(OC)c2)cc1NC(=O)[C@H](C)N`, the selectivity ratio at 72 h in data set [1] is 20 to 2000. The inhibition at 25 µM in [2] turned out to be 64%. For the same molecule, the Drug metabolism result in data set [3] is recorded as “Metabolite_Notdetected”. Moreover, the Ratio in data set [4] lay within 20 to 2000. Further, the 50% cytotoxic concentration (CC50) at 72 h amounted to 6.03 nM in data set [5] and 6.69 nM in [6]. In addition, the CC50 at 24 h in data set [8] is 123000 nM.
Take `COc1ccc(/C=C\c2cc(OC)c(OC)c(OC)c2)cc1NC(=O)[C@H](C)NC(=O)[C@H](CCCNC(=N)N)NC(=O)[C@H](CCCNC(=N)N)NC(=O)c1ccccc1`: the selectivity ratio at 72 h in data set [1] was 20 to 2000. Moreover, the inhibition at 25 µM in [2] came to 57%. The Drug metabolism in data set [3] is listed as 36%. Besides, the Ratio in [4] lay within 20 to 2000. The cytotoxic concentration (CC50) at 72 h in data set [5] was 191 nM; in data set [6], 65.7 nM. For the same molecule, in [8], the 50% cytotoxic concentration (CC50) at 24 h amounted to 111000 nM.
For the molecule `COc1ccc(/C=C\c2cc(OC)c(OC)c(OC)c2)cc1NC(=O)[C@H](C)NC(=O)[C@H](CCCNC(=N)N)NC(=O)[C@H](CCCCN)NC(=O)c1ccccc1`, in data set [1], the selectivity ratio at 72 h fell in the range of 20 to 2000. The inhibition at 25 µM in data set [2] came out at 69%. Also, in [3], the Drug metabolism turned out to be 5.2%. Besides, the Ratio in data set [4] fell in the range of 20 to 2000. The CC50 at 72 h in [5] worked out at 71.6 nM; in [6], 24.6 nM. Moreover, the half-maximal cytotoxic concentration (CC50) at 24 h in [8] was > 100000 nM.
On to `COc1ccc(/C=C\c2cc(OC)c(OC)c(OC)c2)cc1NC(=O)[C@H](CCCNC(=N)N)NC(=O)[C@@H](N)CCCNC(=N)N`, for which half-maximal inhibition in data set [12] (IC50) was put at 6300 nM.
On to `COc1ccc(/C=C\c2cc(OC)c(OC)c(OC)c2)cc1NC(=O)CNC(=O)CNC(=O)[C@H](CCCNC(=N)N)NC(=O)[C@H](CCCNC(=N)N)NC(=O)c1ccccc1` (Bz-RRGG-X1), for which the selectivity ratio at 72 h in data set [1] was in the range of 20 to 2000. Further, the inhibition at 25 µM in data set [2] was determined as 55%. The Drug metabolism in data set [3] is on record as 42%; in data set [11] it was “Metabolite_Detected”. The Ratio in [4] was 20 to 2000. In addition, the CC50 at 72 h in data set [5] is 24 nM; in data set [6], 19.5 nM. In addition, the CC50 at 24 h in [8] came to 59700 nM.
As for `CCCCC(NC(=O)c1ccccc1N)C(=O)N[C@@H](CCCCN)C(=O)N[C@@H](CCCNC(=N)N)C(=O)N[C@@H](CCCNC(=N)N)C(=O)N[C@@H](CO)C(=O)N[C@@H](Cc1ccc(O)cc1)C(N)=O` (stereo partly drawn) (H-[2Abz][ξNle]KRRSY-NH2), in [3], the Drug metabolism is recorded as 94%.
Regarding `COc1ccc(/C=C\c2cc(OC)c(OC)c(OC)c2)cc1O` [COMBRETASTATIN A4], the EC50 (commonly the concentration at which the effect is half-maximal) in [13] came to 870 nM. The Activity result in data set [14] is reported as “Toxic”. In data set [3], the Drug metabolism result is listed as “Metabolite_Notdetected”. For the same molecule, the 50% cytotoxic concentration (CC50) at 72 h in data set [5] was found to be 1.05 nM; in data set [6] it was 0.428 nM. Moreover, in data set [7], the inhibition at 5 µM was found to be 70%. For the same molecule, the figures for the Time in [15] and in data set [16] were 24 h and 48 h, respectively. Moreover, in data set [8], the CC50 at 24 h stood at 38300 nM.
